In article PMC3152616 (Peptides, 2011):
Where two headings read alike, the source gives them in different places. Marks after values point to notes of the source that are not given here. Numbered stars: 1 amine (or outer) side, 2 acyl side, 3 side chain; on linkers, the order of the positions; unused ones are H or OH. Square brackets hold non-standard residues; d marks the D form. Peptide text beside a SMILES is read from it. * marks the point of attachment. dProψ(CH2NH)PheNH2 = NC(=O)[C@H](Cc1ccccc1)NC[C@H]1CCCN1*; X1 = O=C(C[C@@H](N[*:1])c1ccc(Cl)cc1)[*:2]; Hydrocinnamoyl = O=C(CCc1ccccc1)*; NHPhenethyl = c1ccc(CCN*)cc1; Nle = CCCC[C@H](N)C(=O)O; PhAc = O=C(Cc1ccccc1)*

What was measured:
BRS-3 [1] = target: T1, BRS-3 (Homo sapiens, UniProt P32247); conditions: cited from earlier work
T1 sequence (P32247 1-399): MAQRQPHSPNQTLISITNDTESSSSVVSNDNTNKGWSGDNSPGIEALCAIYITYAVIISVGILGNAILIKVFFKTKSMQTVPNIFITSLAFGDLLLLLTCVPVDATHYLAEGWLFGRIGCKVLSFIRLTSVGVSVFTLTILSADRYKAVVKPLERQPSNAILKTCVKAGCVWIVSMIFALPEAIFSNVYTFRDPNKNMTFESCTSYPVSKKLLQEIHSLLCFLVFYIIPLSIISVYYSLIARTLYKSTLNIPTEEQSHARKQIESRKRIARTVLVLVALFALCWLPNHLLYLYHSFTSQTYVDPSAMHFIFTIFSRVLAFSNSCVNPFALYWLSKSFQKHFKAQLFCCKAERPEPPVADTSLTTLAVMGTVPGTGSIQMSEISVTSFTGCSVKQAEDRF

[2] = tested on: EGFR tyrosine phosphorylation; experiment: EGFR tyrosine phosphorylation; format: cell-based, human
[3] = tested on: ERK tyrosine phosphorylation; experiment: ERK tyrosine phosphorylation; format: cell-based, human; conditions: concentration not given
BB2R = conditions: cited from earlier work
NCI-H1299-BRS-3 cells = experiment: Clonogenic assay; format: cell-based, human; conditions: for Effect on NCI-H1299-BRS-3 cellular proliferation: unpublished; for Colony number: addition 10 nM, mean ± S.D., no addition 40 ± 6
BB1R = conditions: read-out: IC50, binding to BB1R; transfected Balb 3T3 cells; cited from earlier work
Balb/3T3-BRS-3 cells = experiment: MTT proliferation assay; format: cell-based
BRS-3 [4] = target: T1, BRS-3; experiment: Inhibition of specific 125I-BA1 binding to NCI-H1299-BRS-3 cells
Balb/3T3 cells = experiment: MTT proliferation assay, control cells; format: cell-based; conditions: 30 μg/ml, 16 hours, mean ± S.E.
Summary of the method: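 Parental Balb/3T3 cells lacking BRS-3 were maintained in DMEM with 10% FBS. They were seeded at 10⁴/well in serum-free SIT medium (RPMI-1640 with selenite, insulin and transferrin) and exposed for 16 h to test compound at 10 nM or 30 μg/ml. MTT was then added for 3 h, formazan was dissolved in DMSO, and OD was read at 570 nm. Growth is given as % of control, mean ± S.E.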

[5] = concentration not given, data not shown / unpublished
[6] = read-out: IC50, binding to BB2R, transfected Balb 3T3 cells
[7] = read-out: IC50, binding to BRS-3, transfected Balb 3T3 cells

Compound: C[C@H](NC(=O)Cc1ccccc1)C(=O)N[C@H](Cc1c[nH]c2ccccc12)C(=O)NCCc1ccccc1 [16a] (PhAc-Ala-[dW]-NHPhenethyl)
- IC50 (BRS-3 [1]; read-out: IC50, binding to human BRS-3): 3.16 µM

Compound: COc1cc2ncnc(Nc3cccc(Cl)c3)c2cc1OC [AG1478]
- Inhibition of the increase in EGFR tyrosine phosphorylation caused by BA1 [2, 5]: blocked
- Inhibition of BA1-induced ERK tyrosine phosphorylation [3]: blocked

Compound: CCCC[C@H](NC(=O)[C@H](Cc1ccccc1)NC(=O)[C@H](Cc1c[nH]cn1)NC(=O)C[C@@H](NC(=O)[C@@H](NC(=O)[C@H](C)NC(=O)[C@H](Cc1c[nH]c2ccccc12)NC(=O)[C@H](CCC(N)=O)NC(=O)[C@H](N)Cc1ccc(O)cc1)C(C)C)c1ccc(Cl)cc1)C(N)=O [BA3, (DTyr^6, R-Apa^11,4-Cl,Phe^13, Nle^14)bombesin^6-14] (H-[dY]QWAV[X1]HF[Nle]-NH2; N-terminus and C-terminus assumed)
- EGFR tyrosine phosphorylation (transactivation) ([2]; 100 nM, NCI-H1299-BRS-3 cells): increased
- Selectivity for hBRS-3 over hNMBR or hGRPR (BRS-3 [1]): over 60 fold

Compound: CC(C)[C@H](NC(=O)[C@H](C)NC(=O)[C@H](Cc1c[nH]c2ccccc12)NC(=O)[C@H](Cc1c[nH]cn1)NC(=O)CCc1ccccc1)C(=O)N[C@H](C)C(=O)N[C@@H](Cc1c[nH]cn1)C(=O)N1CCC[C@@H]1CN[C@@H](Cc1ccccc1)C(N)=O [BW2258U89] (Hydrocinnamoyl-HWAV[dA]H-{dProψ(CH2NH)PheNH2}; N-terminus and C-terminus assumed)
- IC50 (BB2R; [6]): 0.0002 µM
- Effect on NCI-H1299-BRS-3 cellular proliferation (NCI-H1299-BRS-3 cells): little effect
- Inhibition of BA1-induced ERK tyrosine phosphorylation [3]: not inhibited
- IC50 (BB1R): 4.9 µM
- IC50 (BRS-3 [1]; [7]): 6.82 µM

Compound: c1ccc2c(c1)[I+]c1ccccc1-2 [DPI, diphenylene iodonium]
- Inhibition of the increase in EGFR tyrosine phosphorylation caused by BA1 ([2]; 15 μM, 100 nM BA1): inhibited

Compound: CNC(=O)[C@H](Cc1c[nH]c2ccccc12)NC(=O)[C@@H](CC(=O)NO)CC(C)C [GM6001]
- Inhibition of the increase in EGFR tyrosine phosphorylation caused by BA1 ([2]; 10 μM, 100 nM BA1): inhibited

Compound: CSCC[C@H](NC(=O)[C@H](CC(C)C)NC(=O)[C@H](Cc1c[nH]cn1)NC(=O)CNC(=O)[C@@H](NC(=O)[C@H](C)NC(=O)[C@H](Cc1c[nH]c2ccccc12)NC(=O)[C@H](Cc1c[nH]cn1)NC(=O)[C@H](CC(N)=O)NC(=O)CNC(=O)[C@H](CCCNC(=N)N)NC(=O)[C@@H]1CCCN1C(=O)[C@H](Cc1ccc(O)cc1)NC(=O)[C@H](CCSC)NC(=O)[C@H](CCCCN)NC(=O)[C@@H](NC(=O)[C@H](CC(C)C)NC(=O)[C@@H](NC(=O)[C@@H](NC(=O)CNC(=O)CNC(=O)CNC(=O)[C@H](C)NC(=O)[C@@H]1CCCN1C(=O)[C@H](CC(C)C)NC(=O)[C@@H]1CCCN1C(=O)[C@@H](N)C(C)C)[C@@H](C)O)C(C)C)[C@@H](C)O)C(C)C)C(N)=O [GRP, gastrin releasing peptide]
- Colony number (NCI-H1299-BRS-3 cells): 41 ± 5^aa

Compound: COc1cc2ncnc(Nc3ccc(F)c(Cl)c3)c2cc1OCCCN1CCOCC1 [Gefitinib, gefitinib]
- % Growth Balb/3T3-BRS-3 (Balb/3T3-BRS-3 cells; 30 μg/ml, 16 hours, MTT, mean ± S.E.): 41 ± 6 %
- IC50 (BRS-3 [4]): > 2 µM
- % Growth Balb/3T3 (Balb/3T3 cells): 31 ± 4 %
- Effect on colony number (NCI-H1299-BRS-3 cells; gefitinib dose-response, exogenous BA1 not added, Fig. 1B): reduced colony number in a dose-dependent manner

Compound: CC(=O)N[C@@H](CS)C(=O)O [N-acetylcysteine]
- Inhibition of the increase in EGFR tyrosine phosphorylation caused by BA1 ([2]; 5 mM, 100 nM BA1): reversed

Compound: CSCC[C@H](NC(=O)[C@H](Cc1ccccc1)NC(=O)[C@H](Cc1c[nH]cn1)NC(=O)CNC(=O)[C@@H](NC(=O)[C@H](C)NC(=O)[C@H](Cc1c[nH]c2ccccc12)NC(=O)[C@H](CC(C)C)NC(=O)[C@H](CC(N)=O)NC(=O)CN)[C@@H](C)O)C(N)=O [NMB, neuromedin B]
- IC50 (BRS-3 [4]): > 2 µM
- Colony number (NCI-H1299-BRS-3 cells): 46 ± 5^a

Compound: COc1cccc(-c2cc(=O)c3ccccc3o2)c1N [PD98059]
- Effect on growth (Balb/3T3-BRS-3 cells; 10 μM, all cells tested, preliminary unpublished data): little effect
- Inhibition of the increase in EGFR tyrosine phosphorylation caused by BA1 [2, 5]: no effect
- Inhibition of BA1-induced ERK tyrosine phosphorylation [3]: reversed

Compound: C[C@@](Cc1c[nH]c2ccccc12)(NC(=O)Nc1ccc([N+](=O)[O-])cc1)C(=O)NCC1(c2ccccn2)CCCCC1 [PD168368]
- IC50 (BB2R; [6]): 0.213 µM
- IC50 (BRS-3 [4]; read-out: IC50, inhibition of specific 125I-BA1 binding, NCI-H1299-BRS-3 cells, 37°C, mean ± S.E. of 4 determinations): > 2 µM
- Effect on NCI-H1299-BRS-3 cellular proliferation (NCI-H1299-BRS-3 cells): little effect
- Inhibition of BA1-induced ERK tyrosine phosphorylation [3]: not inhibited
- IC50 (BB1R): 0.0005 µM
- IC50 (BRS-3 [1]; [7]): > 10 µM

Compound: CC(C)(C)n1nc(-c2ccc(Cl)cc2)c2c(N)ncnc21 [PP2]
- Inhibition of the increase in EGFR tyrosine phosphorylation caused by BA1 ([2]; 10 μM, 100 nM BA1): inhibited

Compound: O=S(=O)(O)c1cc(O)c(O)c(S(=O)(=O)O)c1 [Tiron]
- Inhibition of the increase in EGFR tyrosine phosphorylation caused by BA1 ([2]; 5 mM, 100 nM BA1): reversed

Compound: Ac-Phe-Trp-Ala-His(γBzl)-Nip-Gly-Arg-NH2
- IC50 (BB2R; read-out: IC50, BB2R, ref 2, 28): > 10 µM
- IC50 (BB2R; read-out: IC50, BB2R, ref 26, 27): 2.8 µM
